Where two headings read alike, the source gives them in different places.
Key:
[1] = type: in vivo, human; settings: for AUC(0-inf) / Cmax / Tmax / half-life: female, human, plasma, oral; for AUC(0-inf): AUC0–inf; for AUC(0-inf) / Cmax: mean (CV%); for Tmax: median (minimum, maximum); for half-life: t 1/2, mean (CV%)
Procedure, shortened: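 Healthy women received a single oral contraceptive dose (0.03 mg EE, 3 mg DRSP) fed on days 1, 8 and 18, with test compound 600 mg once daily on days 8–23. Blood was drawn predose and at 0.5–120 h postdose. EE and DRSP were measured by validated UHPLC-MS/MS (LLOQ 2.5 pg/mL and 0.5 ng/mL). LS geometric mean ratios (90% CI) of ln Cmax and AUC0–inf came from a mixed model (day fixed, subject random).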

CYP3A4 [2] = target: T1, CYP3A4 (Homo sapiens, UniProt P08684); settings: cited from earlier work
SULT1E1 [3] = target: T2, SULT1E1 (Homo sapiens, UniProt P49888); test: SULT1E1 in vitro inhibition test; type: biochemical
T2 sequence (P49888 1-294): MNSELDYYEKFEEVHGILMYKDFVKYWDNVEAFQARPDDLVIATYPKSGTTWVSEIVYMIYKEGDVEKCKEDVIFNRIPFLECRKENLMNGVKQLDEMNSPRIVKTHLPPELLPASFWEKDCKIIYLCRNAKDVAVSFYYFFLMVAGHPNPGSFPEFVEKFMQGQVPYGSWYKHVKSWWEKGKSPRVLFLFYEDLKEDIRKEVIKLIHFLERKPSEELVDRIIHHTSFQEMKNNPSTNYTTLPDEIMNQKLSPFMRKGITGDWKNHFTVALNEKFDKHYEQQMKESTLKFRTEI
Procedure, shortened: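 Recombinant human SULT1E1 expressed in E. coli was incubated with EE 5 nM as substrate. Test compound was tested at 0.8, 2, 8, 20, 80 and 200 µM, with quercetin 0.5 µM as positive control and a DMSO solvent control. Metabolite formation was read by UHPLC-MS/MS peak area, and activity was expressed relative to solvent control (n = 3). IC50 came from a sigmoidal fit; tentative Ki came from Cheng–Prusoff assuming competitive inhibition and substrate concentration equal to Km.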

CYP3A4 [4] = target: T1, CYP3A4; settings: in vitro studies; cited from earlier work
CYP3A4 [5] = target: T1, CYP3A4; test: In vitro CYP3A4 inhibition and induction by ziritaxestat and predictions from it; type: in vitro ADME; settings: data on file
UGT1A1 = target: T3, UGT1A1 (Homo sapiens, UniProt P22309); type: in vivo; settings: 600 mg q.d.; day 18 vs day 1; three subjects
T3 sequence (P22309 26-533): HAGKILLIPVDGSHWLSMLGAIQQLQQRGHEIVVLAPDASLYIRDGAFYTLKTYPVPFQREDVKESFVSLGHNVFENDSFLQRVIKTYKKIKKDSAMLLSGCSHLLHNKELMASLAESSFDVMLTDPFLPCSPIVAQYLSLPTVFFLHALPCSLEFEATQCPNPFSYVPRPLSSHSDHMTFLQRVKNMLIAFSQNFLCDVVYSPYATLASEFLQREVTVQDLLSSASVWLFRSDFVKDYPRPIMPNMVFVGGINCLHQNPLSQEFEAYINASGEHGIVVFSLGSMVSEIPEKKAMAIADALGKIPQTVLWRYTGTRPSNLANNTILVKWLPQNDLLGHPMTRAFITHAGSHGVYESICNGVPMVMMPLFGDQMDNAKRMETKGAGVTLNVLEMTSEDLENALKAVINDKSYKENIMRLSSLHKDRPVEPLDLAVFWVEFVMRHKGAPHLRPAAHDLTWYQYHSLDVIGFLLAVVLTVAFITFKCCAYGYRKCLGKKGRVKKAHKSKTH

SULT1E1 [6] = target: T2, SULT1E1; type: in vivo; settings: 600 mg q.d.; day 18 vs day 1; three subjects
Procedure, shortened: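 Plasma from three subjects, sampled on day 1 (oral contraceptive alone) and day 18 (with test compound 600 mg q.d.), was split into duplicate aliquots. One aliquot was hydrolysed with purified arylsulfatase and the other with genetically modified β-glucuronidase, in 1 M Tris-HCl pH 8.0 buffer (stock), at 50°C for 1 h. Total EE was measured by LC-MS/MS. EE AUClast with and without hydrolysis was computed by linear-up/log-down trapezoids.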

Safety and tolerability = type: in vivo, human; settings: 600 mg q.d. with oral contraceptive, healthy women
Procedure, shortened: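 Throughout the study in healthy women, TEAEs, serious TEAEs and TEAEs leading to discontinuation were monitored, covering oral contraceptive alone and co-administration with test compound 600 mg q.d. Intensity (mild/moderate) and investigator-judged relatedness were recorded. Clinical laboratory parameters, vital signs and ECG were also assessed.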

[7] = OC + ziritaxestat 600 mg q.d. (day 8, SD), n = 14
[8] = OC + ziritaxestat 600 mg q.d. (day 18, MD), n = 13
[9] = day 18 test vs. day 1 reference, ziritaxestat 600 mg q.d.

T1 sequence (P08684 whole entry): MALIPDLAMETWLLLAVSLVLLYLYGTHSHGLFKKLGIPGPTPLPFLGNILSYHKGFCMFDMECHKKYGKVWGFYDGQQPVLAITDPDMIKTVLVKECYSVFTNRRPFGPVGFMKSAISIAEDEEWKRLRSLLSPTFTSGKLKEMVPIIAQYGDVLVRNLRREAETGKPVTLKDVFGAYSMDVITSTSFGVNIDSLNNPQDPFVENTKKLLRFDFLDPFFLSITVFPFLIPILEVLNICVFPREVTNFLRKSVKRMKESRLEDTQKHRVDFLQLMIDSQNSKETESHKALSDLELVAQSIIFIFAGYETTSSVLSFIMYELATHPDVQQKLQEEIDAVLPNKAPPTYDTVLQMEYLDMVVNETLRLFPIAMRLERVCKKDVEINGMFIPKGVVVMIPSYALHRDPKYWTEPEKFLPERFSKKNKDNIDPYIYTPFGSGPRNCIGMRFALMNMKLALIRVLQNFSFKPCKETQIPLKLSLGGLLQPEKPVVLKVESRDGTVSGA

C[C@]12CCC(=O)C=C1[C@@H]1C[C@@H]1[C@H]1[C@@H]3[C@@H]4C[C@@H]4[C@@]4(CCC(=O)O4)[C@@]3(C)CC[C@@H]12 [Drospirenone, drospirenone]
AUC(0-inf) [1, 7]: 686 ng·h/mL
AUC(0-inf) [1, 8]: 708 ng·h/mL
AUC(0-inf) ([1]; OC alone (day 1), n = 15): 574 ng·h/mL
Cmax [1, 7]: 21.4 ng/mL
Cmax [1, 8]: 22.6 ng/mL
Cmax ([1]; OC alone (day 1), n = 15): 20.7 ng/mL
Tmax [1, 7]: 2.5 h
Tmax [1, 8]: 4 h
half-life [1, 7]: 44.7 h
half-life [1, 8]: 43.4 h
half-life ([1]; OC alone (day 1), n = 15): 39 h

C#C[C@]1(O)CC[C@H]2[C@@H]3CCc4cc(O)ccc4[C@H]3CC[C@@]21C [Ethinyl estradiol, ethinyl estradiol]
increase of AUC0–inf on co-administration with ziritaxestat [1, 9]: 2.4 fold
increase of Cmax on co-administration with ziritaxestat [1, 9]: 2.8 fold
AUC(0-inf) [1, 7]: 2.02 ng·h/mL
AUC(0-inf) [1, 8]: 2.18 ng·h/mL
AUC(0-inf) ([1]; OC alone (day 1), n = 15, fed): 0.967 ng·h/mL
Cmax [1, 7]: 0.122 ng/mL
Cmax ([1]; OC alone (day 1), n = 15): 0.047 ng/mL
half-life [1, 7]: 30.1 h
half-life ([1]; OC alone (day 1), n = 15): 22 h

CC(C)(C)NC(=O)N[C@H](C(=O)N1C[C@H]2[C@@H]([C@H]1C(=O)NC(CC1CCC1)C(=O)C(N)=O)C2(C)C)C(C)(C)C (some centres unmarked) [boceprevir]
increase in DRSP exposure on co-administration (CYP3A4 [2]; strong CYP3A4 inhibition): 100%

O=c1c(O)c(-c2ccc(O)c(O)c2)oc2cc(O)cc(O)c12 [quercetin, Quercetin]
inhibition at 0.5 µM (SULT1E1 [3]; read-out: inhibition of SULT1E1): 66%

C[C@@H](c1ncncc1F)[C@](O)(Cn1cncn1)c1ccc(F)cc1F [voriconazole]
increase of the systemic exposure of EE on co-administration (CYP3A4 [2]; strong CYP3A4 inhibitor co-administered): 60%

CCc1nc2c(C)cc(N3CCN(CC(=O)N4CC(O)C4)CC3)cn2c1N(C)c1nc(-c2ccc(F)cc2)c(C#N)s1 [ziritaxestat]
CYP3A4 induction and inhibition in vitro (in words) (CYP3A4 [4]): weak inducer and inhibitor
mode of CYP3A4 inhibition (CYP3A4 [5]): competitive and reversible
effect on EE glucuronidation in vivo (in words) (UGT1A1): potential weak inhibitory effect
effect on EE sulfation in vivo (in words) (SULT1E1 [6]): potent inhibitor of sulfation
tolerability (in words) (Safety and tolerability): generally well tolerated
IC50 (SULT1E1 [3]): < 800 nM
